This note sets out measurements from ChEMBL document CHEMBL2321682, “Synthesis and Anti-inflammatory Evaluation of Novel Benzimidazole and Imidazopyridine Derivatives” (ACS Med Chem Lett, 2013).

The nature of series [1]: Cytotoxicity against human HL7702 cells assessed as inhibition of cell viability at 20 uM after 24 to 72 hrs by MTT assay. The following applies: l02, 20 µM. The class given is cell-based. The gist of the method: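 Human normal liver HL-7702 cells exposed to 20 μM compound for 24, 48 and 72 h; viability read by MTT.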
Series [2] relates to RAW264.7. Nature of the series: Inhibition of LPS-induced IL-6 secretion in mouse RAW264.7 cells pretreated for 2 hrs prior to LPS addition measured after 22 hrs by ELISA. It is filed as functional, cell-based. The gist of the method:
(§1)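 Dose–response for IC50. RAW264.7 cells were seeded at 1.2 × 10^6/plate overnight at 37 °C, 5% CO2. They were pretreated 2 h with 1.0, 5.0 or 10 μM compound, then given LPS 0.5 μg/mL for 22 h. Medium TNF-α or IL-6 was quantified by ELISA and normalized to total protein.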

Series [3] relates to RAW264.7. Nature of the series: Inhibition of LPS-induced TNF-alpha secretion in mouse RAW264.7 cells pretreated for 2 hrs prior to LPS addition measured after 22 hrs by ELISA. It is filed as functional, cell-based. The method, boiled down:
as §1

Series [4] relates to RAW264.7. Put plainly: Inhibition of LPS-induced IL-6 secretion in mouse RAW264.7 cells at 10 uM pretreated for 2 hrs prior to LPS addition measured after 22 hrs by ELISA. It is filed as functional. The gist of the method: (§2)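 RAW 264.7 macrophages seeded at 4.0 × 10^5/plate overnight (37 °C, 5% CO2), pretreated 2 h with 10 μM compound (omeprazole as comparator), then LPS 0.5 μg/mL for 22 h. TNF-α and IL-6 in medium measured by ELISA, normalized to total cellular protein.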

Series [5] concerns RAW264.7. Nature of the series: Inhibition of LPS-induced TNF-alpha secretion in mouse RAW264.7 cells at 10 uM pretreated for 2 hrs prior to LPS addition measured after 22 hrs by ELISA. It is filed as functional. The gist of the method:
as §2

For series [6], the system named is Mus musculus. Put plainly: Antiinflammatory activity against LPS-induced C57BL/6 mouse sepsis model assessed as increase in survival rate at 15 mg/kg, iv administered 15 mins after LPS injection measured for 7 days. It is filed as functional. The gist of the method: (§3)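 Mice received LPS 20 mg/kg iv. Test agent was given iv as its HCl salt at 15 mg/kg, either 15 min after LPS (line 1, therapeutic) or 15 min before LPS (line 2, preventive). Survival and body weight were recorded daily for 7 days. Data pool two experiments, n = 12 per group, compared with the LPS-alone group.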

The subject of series [7] is Mus musculus. Put plainly: Antiinflammatory activity against LPS-induced C57BL/6 mouse sepsis model assessed as increase in survival rate at 15 mg/kg, iv administered 15 mins prior to LPS injection measured for 7 days. The class given is functional. The gist of the method: as §3

Some results are limits rather than exact numbers.

For the compound `CCCn1c(-c2c[nH]c3ncccc23)nc2ccc(N3CCN(C)CC3)nc21` [listing 1 of 2 here], the Activity result in series [1] is “Non-toxic”. The figures for the IC50 in the series on RAW264.7 [2] and in the series with RAW264.7 [3] were 1.62 µM and 4.79 µM, respectively. The inhibition at 10 µM in the series with RAW264.7 [4] is above 50%; with RAW264.7 [5], 50%.

For the compound `CCCn1c(-c2ccccc2F)nc2ccc(N3CCN(C)CC3)nc21`, in the series on RAW264.7 [5], the inhibition at 10 µM amounted to 50%.

As for `CCCn1c(-c2ccccc2OC)nc2ccc(N3CCN(C)CC3)nc21`, in the series with RAW264.7 [5], the inhibition at 10 µM was found to be 50%.

With `CN1CCN(c2ccc3nc(-c4c[nH]c5ccccc45)[nH]c3n2)CC1`, in the series on RAW264.7 [5], the inhibition at 10 µM was determined as 50%.

As to `CCCn1c(-c2c[nH]c3ccccc23)nc2ccc(N3CCN(C)CC3)nc21`, the IC50 worked out at 4.3 µM in the series with RAW264.7 [2] and 14.2 µM in the series on RAW264.7 [3]. Moreover, the inhibition result in the series with RAW264.7 [2] and in the series on RAW264.7 [3] was “Dose-dependent effect” in each case. Further, the figures for the inhibition at 10 µM in the series on RAW264.7 [4] and in the series with RAW264.7 [5] were 81.4% and 64.8%, respectively.

Regarding `COc1ccccc1-c1nc2ccc(N3CCN(C)CC3)nc2[nH]1`, the inhibition at 10 µM with RAW264.7 [5] was found to be 50%.

On to `CCN(CC)CCn1c(-c2ccccc2OC)nc2cc(Cl)ccc21`, for which the inhibition at 10 µM with RAW264.7 [5] turned out to be 50%.

As to `Cc1ccc(-c2nc3ccc(N4CCN(C)CC4)nc3[nH]2)s1`, the inhibition at 10 µM in the series with RAW264.7 [5] was determined as 50%.

On to `CCCn1c(-c2c[nH]c3ncccc23)nc2ccc(N3CCN(C)CC3)nc21` [listing 2 of 2 here], for which the inhibition entry in the series with RAW264.7 [2] and in the series with RAW264.7 [3] was “Dose-dependent effect” each time.

For the compound `CCCn1c(-c2ccc(C)s2)nc2ccc(N3CCOCC3)nc21`, the inhibition at 10 µM in the series on RAW264.7 [5] is 50%.

For the compound `CCCn1c(-c2ccc(C)s2)nc2ccc(N3CCN(C)CC3)nc21`, the figures for the half-maximal inhibitory concentration (IC50) in the series with RAW264.7 [2] and in the series with RAW264.7 [3] were 2.81 µM and 7.25 µM, respectively. The inhibition result with RAW264.7 [2] and with RAW264.7 [3] was “Dose-dependent effect” throughout. Also, the inhibition at 10 µM in the series with RAW264.7 [4] is above 50%; in the series on RAW264.7 [5] it was 50%.

Regarding `CCCn1c(-c2cn(C)c3ccccc23)nc2ccc(N3CCOCC3)nc21`, in the series with RAW264.7 [5], the inhibition at 10 µM came to 50%.

For `CCCn1c(-c2ccccc2Br)nc2ccc(N3CCN(C)CC3)nc21`, in the series with RAW264.7 [5], the inhibition at 10 µM amounted to 50%.

With `CCCn1c(-c2cn(C)c3ccccc23)nc2ccc(N3CCN(C)CC3)nc21`, the inhibition at 10 µM in the series on RAW264.7 [5] worked out at 50%.

Take `CCCn1c(-c2c[nH]c3ncccc23)nc2ccc(N3CCN(C)CC3)nc21.Cl`: the Activity in the series on Mus musculus [6] and in the series on Mus musculus [7] was 50% throughout.

As for `CCCn1c(-c2ccc(OCCCN(C)C)cc2)nc2ccc(N3CCN(C)CC3)nc21`, the Activity entry in series [1] was “Non-toxic”. The concentration for half-maximal inhibition (IC50) with RAW264.7 [2] amounted to 3.28 µM; in the series with RAW264.7 [3], 12.4 µM. The inhibition entry in the series on RAW264.7 [2] and with RAW264.7 [3] was “Dose-dependent effect” each time. For the same compound, the inhibition at 10 µM in the series on RAW264.7 [4] was above 50%; with RAW264.7 [5] it was 50%.

On to `CCCn1c(-c2c[nH]c3ccc(Br)cc23)nc2ccc(N3CCN(C)CC3)nc21`, for which the Activity result in series [1] is given as “Toxic”. Besides, the IC50 was determined as 1.21 µM with RAW264.7 [2] and 1.99 µM in the series on RAW264.7 [3]. Further, the inhibition result in the series on RAW264.7 [2] and in the series on RAW264.7 [3] was “Dose-dependent effect” in each case. The figures for the inhibition at 10 µM in the series on RAW264.7 [4] and in the series with RAW264.7 [5] were above 50% and 50%, respectively.
